Data set [1] is described as follows: Inhibition of dog kidney cortex NEP at pH 7. Also on record: species or system Canis lupus familiaris.
The species named for the next data set is Sus scrofa. Description: Inhibition of pig ACE. In a few lines:
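Porcine ACE; same format as the NEP assay. Substrate o-aminobenzoyl-Gly-Gly-p-nitro-Phe-Pro-OH, 10 µM final, in 50 mM Tris-Cl pH 7.4 (37 °C) with 300 mM NaCl. Stopped with 2 mM EDTA; fluorescence read-out. IC50 from dilution series.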

Data set [2] deals with T1, Endothelin-converting enzyme 1 (Homo sapiens) (UniProt P42892).
T1 sequence (whole entry): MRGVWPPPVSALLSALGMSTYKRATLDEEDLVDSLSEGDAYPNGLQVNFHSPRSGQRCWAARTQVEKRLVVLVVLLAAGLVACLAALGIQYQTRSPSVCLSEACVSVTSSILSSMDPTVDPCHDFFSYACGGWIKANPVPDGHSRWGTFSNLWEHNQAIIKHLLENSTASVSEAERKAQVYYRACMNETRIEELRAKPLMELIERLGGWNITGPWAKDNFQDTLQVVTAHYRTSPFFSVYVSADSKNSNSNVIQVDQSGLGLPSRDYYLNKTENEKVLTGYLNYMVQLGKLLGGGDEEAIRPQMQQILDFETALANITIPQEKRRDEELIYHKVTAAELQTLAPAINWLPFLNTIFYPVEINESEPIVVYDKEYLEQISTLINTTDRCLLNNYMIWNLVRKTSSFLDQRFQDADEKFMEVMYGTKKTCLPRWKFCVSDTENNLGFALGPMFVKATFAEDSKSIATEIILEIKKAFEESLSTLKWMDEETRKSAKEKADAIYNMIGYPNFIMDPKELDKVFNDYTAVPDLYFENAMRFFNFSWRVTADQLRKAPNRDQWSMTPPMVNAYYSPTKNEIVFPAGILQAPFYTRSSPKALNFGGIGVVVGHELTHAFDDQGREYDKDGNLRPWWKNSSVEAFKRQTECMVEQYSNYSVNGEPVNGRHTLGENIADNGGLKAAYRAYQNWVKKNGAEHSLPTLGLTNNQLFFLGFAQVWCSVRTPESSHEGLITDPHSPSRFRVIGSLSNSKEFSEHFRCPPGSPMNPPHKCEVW
Description: Inhibition of human ECE1. The method in brief: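 Human ECE-1, run like the ACE assay (50 mM Tris-Cl pH 7.4, 300 mM NaCl, EDTA stop), with Big ET-1 as substrate. IC50 from dilution series.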

Data set [3] can be described thus: Distribution coefficient, log D in n-octanol and phosphate buffer at pH 7.4. It counts as physicochemical.
Data set [4] can be described thus: Metabolic stability in human liver microsomes at 1 uM. It counts as ADME, Microsome. In a few lines: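 Human liver microsomes, 1 µM compound with 0.5 µM CYP. Reported as first-order compound disappearance half-life.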
For orientation: Liver microsomes are a subcellular fraction often used to study metabolism.

A short description of data set [5]: Permeability from apical to basolateral side of the Caco-2 cell membrane at pH 7.4. The note with it: human, Caco-2, pH 7.4. It is filed as ADME, cell-based. In a few lines:
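Caco-2 monolayers; apparent permeability (Papp) measured with pH 7.4 in both apical and basolateral chambers.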
(In general: Caco-2 monolayers are a common model of the intestinal barrier.)

Data set [6] can be described thus: Inhibition of dog kidney cortex NEP at pH 7.4. Further details: species or system Canis lupus familiaris.
Data set [7] can be described thus: Clearance in rat at 1 mg/kg, iv and 1 mg/kg, po. It is filed as ADME, organism-based. The note with it: in vivo. In a few lines: (§1)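 Male CD rats, jugular vein cannulated under general anaesthesia; dosed 1 mg/kg iv (tail vein) and po (gavage). Serial 0.2 ml blood samples taken from the cannula into heparin, centrifuged to plasma, stabilised with 0.01 parts 85% phosphoric acid, frozen. Plasma levels measured by LC–MS–MS after C18 solid-phase extraction, with internal standard.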

Data set [8] in a line: Volume of distribution in rat at 1 mg/kg, iv and 1 mg/kg, po. It is filed as ADME, organism-based. To be noted: in vivo, read-out: Vdss. The method in brief: as §1
A short description of data set [9]: Half life in rat at 1 mg/kg, iv and 1 mg/kg, po. It counts as ADME, organism-based. The note with it: in vivo. The method in brief: as §1
A short description of data set [10]: Fraction unbound ligand in rat at 1 mg/kg, iv and 1 mg/kg, po. It is filed as ADME, organism-based. To be noted: in vivo. In a few lines: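 Fraction unbound in rat plasma measured at 1 µg/ml by equilibrium dialysis against isotonic Krebs–Ringer bicarbonate buffer, pH 7.4.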
Data set [11] is described as follows: Oral bioavailability in rat at 1 mg/kg, iv and 1 mg/kg, po. It counts as ADME, organism-based. To be noted: in vivo. The method in brief:
as §1

The species entered for the next data set is Homo sapiens. Description: Protein binding in human plasma at 1 ug/ml by equilibrium dialysis. To be noted: read-out: PPB (converted). (In general: In equilibrium dialysis free small molecules cross a membrane that holds back macromolecules.)

The structures appear in SMILES notation. Where only a bound is given, the exact number is not on record here.

`COCCC(CC1(C(=O)NC2(CO)Cc3ccccc3C2)CCCC1)C(=O)O` (stereo not drawn): the IC50 (commonly the point on the concentration scale where inhibition reaches its midpoint) in data set [1] turned out to be 11 nM. Moreover, the Activity in the data set listed under Sus scrofa is > 3 µM.

In turn, `COCCC(CC1(C(=O)NCCCc2ccc(Cl)cc2)CCCC1)C(=O)O` (stereo not drawn) returned an IC50 in data set [1] of 2 nM. The Activity in the data set listed under Sus scrofa is > 3 µM.

In data set [1], `COCCC(CC1(C(=O)NCCCc2ccccc2)CCCC1)C(=O)O` (stereo not drawn) came in with an IC50 of 35 nM. The Activity in the data set listed under Sus scrofa is > 3 µM.

Regarding `COCC[C@H](CC1(C(=O)NCCCc2ccc(F)cc2)CCCC1)C(=O)O`, the 50% inhibitory concentration (IC50) in data set [1] was 2 nM; in data set [6], 8.8 nM. The Activity (in the data set filed under Sus scrofa; in [2]) was > 3 µM in each case. Further, in [3], the logD – broadly, the decadic logarithm of the distribution of all forms, ionised or not, between an organic phase and buffer at a given pH – was 0.5. Also, the half-life (usually the time in which the quantity being followed falls by half) at 1 µM in [4] was > 120 min. Further, the Papp A→B (as a rule, the apparent permeability from the apical to the basolateral side of a cell layer) in data set [5] worked out at 12 ×10⁻⁶ cm/s. The same compound had a clearance in [7] of 13 mL/min/kg. Moreover, in data set [8], the Vd is 2.7 L/kg. Besides, the half-life in data set [9] is 144 min. In data set [10], the fraction unbound came out at 0.138. For the same compound, the bioavailability in data set [11] is 138%. In addition, in the data set listed under Homo sapiens, the fraction unbound at 1 ug/ml is 0.124.

`COCCC(CC1(C(=O)NCCc2ccc(OC)cc2)CCCC1)C(=O)O` (stereo not drawn) showed an IC50 in [1] of 369 nM. Also, in the data set filed under Sus scrofa, the Activity was > 3 µM.

In [1], `CCCCc1ccnc(NC(=O)C2(CC(CCOC)C(=O)O)CCCC2)c1` (stereo not drawn) displayed an IC50 of 17 nM. The Activity in the data set listed under Sus scrofa was > 3 µM.

`COCCC(CC1(C(=O)NCCCc2ccc(F)cc2)CCCC1)C(=O)O` (stereo not drawn): the IC50 in data set [1] came out at 15 nM. Also, the Activity in the data set listed under Sus scrofa was > 3 µM.

`COCC(CC1(C(=O)N[C@H]2C[C@@H]2c2ccccc2)CCCC1)C(=O)O` (relative stereo) returned an IC50 in data set [1] of 65 nM. Also, the Activity in the data set listed under Sus scrofa is > 3 µM.

For `COCCC(CC1(C(=O)N[C@H]2C[C@@H]2c2ccc(Cl)cc2)CCCC1)C(=O)O` (relative stereo), half-maximal inhibition in [1] (IC50) was put at 21 nM. Also, in the data set filed under Sus scrofa, the Activity was > 3 µM.

The compound `CCCCC[C@@H]1C[C@H]1NC(=O)C1(CC(CCOC)C(=O)O)CCCC1` (relative stereo) showed an IC50 in [1] of 10 nM. Besides, the Activity in the data set filed under Sus scrofa is > 3 µM.

As to `COCCC(CC1(C(=O)NCCc2ccccc2)CCCC1)C(=O)O` (stereo not drawn), the IC50 in [1] is 500 nM. For the same compound, the Activity in the data set filed under Sus scrofa was > 3 µM.

For `CCCC(CC1(C(=O)Nc2nnc(CC)s2)CCCC1)C(=O)O` (stereo not drawn), in [1], the IC50 turned out to be 60 nM. For the same compound, the Activity in the data set listed under Sus scrofa was > 3 µM.

In the case of `COCC(CC1(C(=O)N[C@H]2C[C@@H]2c2ccc(Cl)cc2)CCCC1)C(=O)O` (relative stereo), the IC50 in data set [1] stood at 20 nM. For the same compound, the Activity in the data set listed under Sus scrofa was > 3 µM.

As to `COCCC(CC1(C(=O)NC(C)Cc2ccccc2)CCCC1)C(=O)O` (stereo not drawn), the IC50 in data set [1] worked out at 426 nM. In addition, in the data set listed under Sus scrofa, the Activity was > 3 µM.

`CCCC(CC1(C(=O)N[C@H]2C[C@@H]2c2ccccc2)CCCC1)C(=O)O` (relative stereo) gave an IC50 in data set [1] of 160 nM. Further, the Activity in the data set filed under Sus scrofa is > 3 µM.

Consider `COCC[C@H](CC1(C(=O)N[C@@H]2C[C@H]2c2ccc(OC)cc2)CCCC1)C(=O)O`, for which the IC50 in data set [1] stood at 8 nM; in [6], 5.7 nM. For the same compound, the Activity (in the data set listed under Sus scrofa; in data set [2]) was > 3 µM throughout. The compound also registered a logD in [3] of 0.3. In addition, the half-life at 1 µM in [4] was > 120 min. Further, in data set [5], the Papp A→B stood at 7 ×10⁻⁶ cm/s. The fraction unbound at 1 ug/ml in the data set listed under Homo sapiens is 0.032.

In turn, `COCCC(CC1(C(=O)NCCCc2ccc(OC)cc2)CCCC1)C(=O)O` (stereo not drawn) yielded an IC50 in data set [1] of 2 nM. Also, in the data set filed under Sus scrofa, the Activity was > 3 µM.

For the compound `CCCCCCCNC(=O)C1(CC(CCOC)C(=O)O)CCCC1` (stereo not drawn), in data set [1], the IC50 amounted to 8 nM. The Activity in the data set filed under Sus scrofa is > 3 µM.

Turning to `CCC[C@H](CC1(C(=O)Nc2nnc(CC)s2)CCCC1)C(=O)O`, the IC50 in data set [1] came out at 23.7 nM. The Activity (in the data set listed under Sus scrofa; in data set [2]) was > 3 µM in each case. Besides, the logD in [3] came to 0.5. For the same compound, the half-life at 1 µM in data set [4] is > 120 min. In addition, the Papp A→B in data set [5] was found to be 9 ×10⁻⁶ cm/s. In data set [7], this compound had a clearance of 3 mL/min/kg. In addition, the Vd in [8] was found to be 0.44 L/kg. Moreover, the half-life in data set [9] is 102 min. The same compound displayed a Fu in [10] of 0.106.

`COCCC(CC1(C(=O)N[C@H]2C[C@@H]2c2ccccc2)CCCC1)C(=O)O` (relative stereo) returned an IC50 in [1] of 100 nM. For the same compound, in the data set filed under Sus scrofa, the Activity is > 3 µM.

On to `COCCC(CC1(C(=O)NCCOc2ccc(OC)cc2)CCCC1)C(=O)O` (stereo not drawn), for which, in data set [1], it took 35 nM to reach half-maximal inhibition (IC50). In addition, the Activity in the data set filed under Sus scrofa is > 3 µM.

On to `COCCC(CC1(C(=O)N[C@@H]2C[C@H]2c2ccc(F)cc2)CCCC1)C(=O)O` (relative stereo), for which the IC50 in data set [1] was found to be 40 nM. Moreover, in the data set listed under Sus scrofa, the Activity is > 3 µM.

`COCCC(CC1(C(=O)N[C@@H]2C[C@H]2c2ccc(OC)cc2)CCCC1)C(=O)O` (relative stereo): the IC50 in [1] was determined as 8 nM. For the same compound, in the data set filed under Sus scrofa, the Activity is > 3 µM.

On to `COCCC(CC1(C(=O)Nc2nnc(Cc3ccccc3)s2)CCCC1)C(=O)O` (stereo not drawn), for which inhibition in data set [1] was half-maximal at 5 nM (IC50). Moreover, the Activity in the data set filed under Sus scrofa is > 3 µM.

Source of the values: ChEMBL document CHEMBL1144531, “Novel selective inhibitors of neutral endopeptidase for the treatment of female sexual arousal disorder” (Bioorg Med Chem, 2007).
